# The source made the active and inactive calls.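 Rule for the calls, unless noted: active = inhibition above 20% together with a positive visual image hit; inconclusive = visual image hit but inhibition not above 20%; inactive = no visual image hit.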
# Legend:
# [1] = inhibitors of TNFa-induced NFkB p65 translocation, primary screen, imaging, HUVEC, MLSMR starter and 10KST1 sets (AID 438); settings: HUVEC TNFa-induced p65 nuclear translocation; cell count: measured here: nuclei count (cytotoxicity indicator), at 2.08 µM; inhibition: at 2 µM, stronger effect = higher value, 0% TNFa-plus-vehicle, 100% no-TNFa wells;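 note: compound added about 3h40 before a 20 min TNFalpha stimulation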;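 for inhibition: signal is the nuclear over cytoplasmic p65 intensity ratio per well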
# [2] = inhibitors of mutant huntingtin aggregation, primary screen, imaging, exon1htt(103Q)mCFP cells, high-content imaging (AID 483;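 active = visual image review flags a hit and inhibition of aggregation exceeds 20%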;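 note: compound exposure lasted 3 days before fixation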;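 for nuclei count: percent of the per-plate median nuclei count of sample wells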); settings: exon1htt(103Q)mCFP cell line, aggregate imaging, at 2 µM; inhibition of aggregation: stronger effect = higher value; nuclei count: measured here: cell count, toxicity
# [3] = inhibitors of E-selectin induction by TNFa, primary screen, imaging, HUVEC, immunofluorescence, MLSMR starter and 10KST1 sets (AID 487;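 active = visually confirmed hit in the image check and inhibition above 20%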;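 for inhibition: signal is fraction of cell area covered by stained E-selectin grains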;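 for nuclei count: 100% = median nuclei count of all wells on the same plate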); settings: HUVEC TNFalpha-induced E-selectin immunofluorescence imaging, at 2 µM; inhibition: stronger effect = higher value; nuclei count: measured here: cell number, toxicity
# [4] = molecular target: Voltage-gated potassium channel subunit beta-2 (Rattus norvegicus) (UniProt P62483); experiment: KvBeta enzyme negative modulators, primary screen, biochemical, NADPH fluorescence (AID 622;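 active = fluorescence slope higher than the sample average by over 3 SD, cut at about -0.22 in these data, passing the limit was not always enough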;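 note: slope of raw intensity against log time taken from 70 to 1610 s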); settings: recombinant KvBeta, 4-cyanobenzaldehyde reduction, at 10 µM, stronger effect = higher value
# [5] = molecular target: Voltage-gated potassium channel subunit beta-2 (Rattus norvegicus) (UniProt P62483); experiment: KvBeta positive modulators, primary screen, biochemical, NADPH fluorescence (AID 623;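 active = NADPH fluorescence slope more negative than the mean of all samples by about 3 SD, 99.7% confidence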;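 note: fluorescence intensity change per second fitted from 20 to 320 s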); settings: Recombinant KvBeta, NADPH fluorescence decrease slope, 10 min; at 10 µM; stronger effect = lower value
# [6] = molecular target: Alpha-2C adrenergic receptor (Homo sapiens) (UniProt P18825); experiment: modulators of alpha2C/GIRK thallium flux, primary screen, cell-based, HEK293 alpha2C/GIRK1/2 (AID 624;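 active = fluorescence slope after compound addition differing from the mean of all screened samples at 99.7% confidence, in either direction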;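 note: slope of fluorescence ratio to pre-addition baseline per second over 15 to 24 s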); settings: thallium flux BTC fluorescence, at 10 µM, actives lie on both sides
# [7] = inhibitors of larval lipid processing in zebrafish, primary screen, whole organism, PED6 fluorescence, gall bladder and intestine (AID 686;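 active = a full or partial loss of lipid-probe fluorescence in the fish gall bladder, intestine or both, judged by eye; inactive = no fluorescence loss, or compound toxic to the fish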;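 note: larvae 5 to 7 days old with five fish per well; signal comes from phospholipase A2 cleavage of quenched PED6 carried via bile; overnight exposure to compound and PED6 before scoring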); settings: Zebrafish larvae PED6 lipid processing, fluorescence scoring; screened at 20 µM (by protocol)
# Procedure, shortened: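 System: live zebrafish larvae aged 5-7 days, whole organism; measure: graded gall bladder and intestinal fluorescence inhibition per well; incubation: overnight exposure; reagent: ingested quenched lipid PED6 at 100 nM; signal: By-eye fluorescence microscopy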
# [8] = inhibitors of Sendai virus-induced IRF3 signaling, primary screen, TLR/RLR signaling modifier project, cell-based, Sendai virus stimulus, luciferase, 10K MLSCN set (AID 602276;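 active = inhibition at or above 50% at 10 µM; inactive = inhibition below 50%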;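 note: firefly luciferase from ISG56 promoter only with Renilla not read in this screen; 0% = Sendai virus plus DMSO and 100% = medium plus DMSO without virus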); settings: HEK293 RL24 IRF3 luciferase reporter, at 10 µM, stronger effect = higher value
# [9] = inhibitors of poly I:C-induced TLR3 signaling, primary screen, cell-based, poly I:C stimulus, luciferase, 10K MLSCN set (AID 602277;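 active = inhibition of the reporter signal at or above 50%; inactive = inhibition below 50%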); settings: HEK293-TLR3 RL24 IRF3 luciferase reporter, at 10 µM, stronger effect = higher value
# [10] = molecular target: Muscarinic acetylcholine receptor M4 (Homo sapiens) (UniProt P08173); experiment: compounds altering M4/GIRK thallium flux, either direction, primary screen, M4 allosteric agonist project, cell-based, HEK293 M4/GIRK, BTC-AM (AID 625;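 active = fluorescence slope after compound addition differing from the mean of all tested samples at 99.7% confidence, mostly higher but some lower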;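 note: thallium influx through GIRK channels coupled to M4 in HEK293 cells with BTC-AM dye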); settings: at 10 µM, actives lie on both sides
# Procedure, shortened: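 Material: M4/GIRK1/GIRK2 stable HEK293 cell line. Medium: pH 7.3 thallium assay buffer. Dosing: single compound concentration, 10 µM final. Schedule: 1 h dye loading, 2 min kinetic read. Measured by: kinetic fluorescence with BTC-AM dye. Read-out: post-addition slope, 15–24 s, of baseline-normalized fluorescence. Benchmarks: carbachol and DMSO controls.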
# Sequence of Voltage-gated potassium channel subunit beta-2 (Rattus norvegicus) (P62483 whole entry, looked up): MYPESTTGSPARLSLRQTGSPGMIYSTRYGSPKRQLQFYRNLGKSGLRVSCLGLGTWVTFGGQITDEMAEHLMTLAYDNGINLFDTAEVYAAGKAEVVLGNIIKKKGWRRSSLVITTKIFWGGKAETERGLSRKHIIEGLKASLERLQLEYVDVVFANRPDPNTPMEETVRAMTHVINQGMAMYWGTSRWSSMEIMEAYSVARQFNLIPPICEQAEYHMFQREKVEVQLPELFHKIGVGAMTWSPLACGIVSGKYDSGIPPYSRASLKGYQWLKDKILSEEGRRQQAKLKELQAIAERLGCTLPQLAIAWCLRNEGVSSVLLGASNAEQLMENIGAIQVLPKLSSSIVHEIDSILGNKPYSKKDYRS
# Sequence of Alpha-2C adrenergic receptor (Homo sapiens) (P18825 whole entry, looked up): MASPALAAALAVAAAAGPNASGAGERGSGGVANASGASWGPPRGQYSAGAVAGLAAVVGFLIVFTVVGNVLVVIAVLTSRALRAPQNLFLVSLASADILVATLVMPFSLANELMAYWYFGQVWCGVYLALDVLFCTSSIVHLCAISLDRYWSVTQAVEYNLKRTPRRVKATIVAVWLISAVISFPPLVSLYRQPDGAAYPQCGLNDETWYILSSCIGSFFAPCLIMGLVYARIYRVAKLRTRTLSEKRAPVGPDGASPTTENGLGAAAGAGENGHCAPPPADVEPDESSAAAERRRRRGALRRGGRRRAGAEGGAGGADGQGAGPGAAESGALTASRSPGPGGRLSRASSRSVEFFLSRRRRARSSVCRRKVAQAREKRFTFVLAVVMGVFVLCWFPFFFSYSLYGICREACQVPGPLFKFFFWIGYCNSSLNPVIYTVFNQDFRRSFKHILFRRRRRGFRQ
# Sequence of Muscarinic acetylcholine receptor M4 (Homo sapiens) (P08173 whole entry, looked up): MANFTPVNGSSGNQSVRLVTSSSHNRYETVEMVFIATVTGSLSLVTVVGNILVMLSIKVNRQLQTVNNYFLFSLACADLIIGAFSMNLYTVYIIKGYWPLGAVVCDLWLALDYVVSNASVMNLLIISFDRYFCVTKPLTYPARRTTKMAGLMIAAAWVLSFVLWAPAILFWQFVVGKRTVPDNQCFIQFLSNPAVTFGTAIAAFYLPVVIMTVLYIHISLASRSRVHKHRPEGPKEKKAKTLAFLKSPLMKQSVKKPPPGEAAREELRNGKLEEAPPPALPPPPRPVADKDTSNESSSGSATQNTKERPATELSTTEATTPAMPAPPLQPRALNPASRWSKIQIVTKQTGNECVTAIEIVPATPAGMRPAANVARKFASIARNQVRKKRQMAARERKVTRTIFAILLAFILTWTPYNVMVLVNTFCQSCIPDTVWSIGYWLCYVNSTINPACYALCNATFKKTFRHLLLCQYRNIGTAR
SMILES,cell count [1],inhibition [1],inhibition of aggregation [2],nuclei count [2] [%],inhibition [3],nuclei count [3] [%],fluorescence slope [4],NADPH fluorescence slope [5],slope [6],outcome [7],inhibition [8],inhibition [9],fluorescence slope [10]
COc1ccccc1-n1nnnc1SCc1cc2c(cc1Br)OCO2,319,-4.5% (inactive),-1.1% (inactive),90.3,-168% (inactive),130,-0.437 (inactive),-4.6e-05 (inactive),0.00645 (inactive),inactive,19.6% (inactive),22.9% (inactive),–
O=C(CSc1nnc(-c2ccco2)n1CC1CCCO1)N1CCCCC1 (stereo not given),375,1.4% (inactive),9.7% (inactive),102,-41% (inactive),107,-0.378 (inactive),-6.2e-05 (inactive),0.00431 (inactive),inactive,13.1% (inactive),11.6% (inactive),–
COc1cccc(CC(=O)Nn2c(C)nc3ccccc3c2=O)c1,375,10.5% (inactive),-8.2% (inactive),102,-2% (inactive),115,-0.395 (inactive),-6e-05 (inactive),0.00573 (inactive),inactive,-2.22% (inactive),98% (active),–
COC(=O)Cn1cnc2sc(C)c(S(=O)(=O)N3CCC(C)CC3)c2c1=O,543,-2.4% (inactive),-10.1% (inactive),106,-31.1% (inactive),101,-0.473 (inactive),-2.3e-05 (inactive),0.00523 (inactive),inactive,6.12% (inactive),8.67% (inactive),–
Cc1cc(N2C(=O)CC(N3CCN(c4ccc(C(=O)c5cccs5)cc4)CC3)C2=O)no1 (stereo not given),654,10.8% (inactive),-3% (inactive),112,-31.2% (inactive),93.1,-0.392 (inactive),-4.4e-05 (inactive),0.00594 (inactive),inactive,-4.13% (inactive),-9.36% (inactive),–
Cc1csc(NC(=O)Nc2cccc(Cl)c2)n1,506,1.8% (inactive),-3.3% (inactive),97.5,-98.3% (inactive),113,-0.373 (inactive),-3.7e-05 (inactive),0.00525 (inactive),active; weak signal in gallbladder only,-37.7% (inactive),-119% (inactive),–
Cc1ccc(-c2nn[nH]n2)cc1,334,-7.1% (inactive),-16.2% (inactive),117,-4.4% (inactive),123,-0.474 (inactive),-3.8e-05 (inactive),0.00429 (inactive),inactive,4.2% (inactive),10.7% (inactive),–
O=C(CCn1c(=O)c2sccc2n(CC(=O)NCc2ccco2)c1=O)NCc1ccccc1,331,-2.4% (inactive),0% (inactive),100,-60% (inactive),111,-0.566 (inactive),-8.5e-05 (inactive),–,–,-3.97% (inactive),-0.766% (inactive),0.00667 (inactive)
O=C(c1cccc(Cl)c1)N1CCN(Cc2ccncc2)CC1,702,3.1% (inactive),1.7% (inactive),106,-87.8% (inactive),109,-0.537 (inactive),0.000145 (inactive),–,–,3.71% (inactive),7.08% (inactive),0.00543 (inactive)
COc1ccc(CCNC(=O)COc2ccc(S(=O)(=O)N3CCOCC3)cc2)cc1,588,-17.6% (inactive),10.7% (inactive),88.7,11.7% (inactive),116,-0.32 (inactive),-4.1e-05 (inactive),–,–,12.7% (inactive),23% (inactive),0.00641 (inactive)
COc1ccccc1OCc1ccc(C(=O)N2CCN(C(=O)c3ccco3)CC2)cc1,502,-32.6% (inactive),6% (inactive),98.6,-92.1% (inactive),103,-0.416 (inactive),-3e-05 (inactive),0.00401 (inactive),inactive,1.91% (inactive),18% (inactive),–
O=C(CCN1CCOCC1)Nc1cccc(Br)c1,354,-5.1% (inactive),-9.3% (inactive),134,-70.3% (inactive),125,-0.409 (inactive),9.1e-05 (inactive),–,–,16.1% (inactive),15.9% (inactive),0.00691 (inactive)

# From PubChem BioAssay
